The values that follow come from ChEMBL document CHEMBL3867423, “New imidazolidineiminothione derivatives: Synthesis, spectral characterization and evaluation of antitumor, antiviral, antibacterial and antifungal activities” (Eur J Med Chem, 2016).

Values after ≈ are worked out from the molar mass of the structure shown.

One assay concerns Coxsackievirus B4. The experiment in a line: Antiviral activity against human Coxsackie virus B4 infected in African green monkey Vero cells by plaque formation assay. On the set-up: concentration or dose not given beside the values. Type of assay: functional.
Assay [1] has as its system Pseudomonas aeruginosa. Briefly: Antibacterial activity against Pseudomonas aeruginosa ATCC 25619 after 24 hrs by two-fold serial dilution method. Type of assay: functional. Conditions: ATCC 25619, 24 h. A digest of the protocol: (§1)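 Two-fold serial dilutions of DMSO stock in adjusted Mueller-Hinton broth, final 100 to 0.78 µg/ml. Bacteria pre-grown in nutrient broth, fungi in malt extract broth (48 h). Each 5 ml tube given 0.1 ml inoculum (1×10⁸ CFU/ml bacteria, 1×10⁶ CFU/ml fungi), incubated 37 °C 24 h. MIC taken as lowest concentration with no growth; triplicate, averaged.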

Another assay concerns Bacillus subtilis. The experiment in a line: Antibacterial activity against Bacillus subtilis NCTC 10400 at 5 mg after 24 hrs by agar well diffusion assay. The class given is functional. The following applies: NCTC 10400, 24 h, read-out: DIZ. A digest of the protocol:
(§2)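 Agar well diffusion. 100 µL inoculum (1×10⁸ CFU/mL bacteria, 1×10⁶ CFU/mL yeast) spread on nutrient agar (bacteria) or Sabouraud dextrose agar (fungi). 10 mm wells loaded with 100 µL of 5 mg/mL compound in DMSO. DMSO as negative control. Erythromycin (bacteria) or […] (fungi) at 5 mg/ml as standards. Plates incubated 24 h at 37 °C. Inhibition zone diameter (mm) measured, mean of triplicate.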
(Agar diffusion results depend on both activity and mobility in agar.)

For assay [2], the system named is Pseudomonas aeruginosa. Briefly: Antibacterial activity against Pseudomonas aeruginosa ATCC 25619 at 5 mg after 24 hrs by agar well diffusion assay. The class given is functional. Conditions: ATCC 25619, 24 h, read-out: DIZ. A digest of the protocol: as §2
Assay [3] in a line: Cytotoxicity against human PC3 cells assessed as decrease in cell viability after 48 hrs by SRB assay. The following applies: pc-3. The class given is functional, cell-based. A digest of the protocol:
(§3)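 SRB assay. Cells seeded at 10⁴ per well and allowed to attach for 24 h. Exposed to 0, 5, 12.5, 25 and 50 µg/mL, triplicate wells per dose, for 48 h at 37 °C in 5% CO₂. Cells fixed and SRB-stained; excess dye removed with acetic acid, bound dye recovered in Tris-EDTA and read on an ELISA reader. IC50 read from the surviving-fraction curve.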
(In general: In SRB staining, fixed cells bind dye roughly in proportion to their protein.)

A short description of assay [4]: Antifungal activity against Penicillium chrysogenum at 5 mg after 24 hrs by agar well diffusion assay. Type of assay: functional. A digest of the protocol: as §2
The test system of assay [5] is Micrococcus luteus. The experiment in a line: Antibacterial activity against Micrococcus luteus ATCC 10240 at 5 mg after 24 hrs by agar well diffusion assay. The class given is functional. Conditions: ATCC 10240, 24 h, read-out: DIZ. A digest of the protocol: as §2
The test system of a further assay is Aspergillus niger. The experiment in a line: Antifungal activity against Aspergillus niger at 5 mg after 24 hrs by agar well diffusion assay. The class given is functional. Conditions: read-out: DIZ. A digest of the protocol:
as §2

Assay [6] has as its system Micrococcus luteus. Briefly: Antibacterial activity against Micrococcus luteus ATCC 10240 after 24 hrs by two-fold serial dilution method. Type of assay: functional. The following applies: ATCC 10240, 24 h. A digest of the protocol:
as §1

The subject of assay [7] is Micrococcus luteus. Briefly: Antibacterial activity against Sarcina lutea at 5 mg after 24 hrs by agar well diffusion assay. Type of assay: functional. Conditions: read-out: DIZ. A digest of the protocol:
as §2

The subject of the next assay is Escherichia coli. The experiment in a line: Antibacterial activity against Escherichia coli ATCC 10536 at 5 mg after 24 hrs by agar well diffusion assay. Type of assay: functional. Conditions: ATCC 10536, 24 h, read-out: DIZ. A digest of the protocol:
as §2

In assay [8] the test system is Micrococcus luteus. The experiment in a line: Antibacterial activity against Sarcina lutea after 24 hrs by two-fold serial dilution method. Type of assay: functional. A digest of the protocol: as §1
For assay [9], the system named is Bacillus pumilus. The experiment in a line: Antibacterial activity against Bacillus pumilus at 5 mg after 24 hrs by agar well diffusion assay. The class given is functional. The following applies: read-out: DIZ. A digest of the protocol:
as §2

Assay [10] in a line: Cytotoxicity against human MCF7 cells assessed as decrease in cell viability after 48 hrs by SRB assay. On the set-up: unit not given here. The class given is functional, cell-based. A digest of the protocol:
as §3

Assay [11] is described as follows: Cytotoxicity against human HCT116 cells assessed as decrease in cell viability after 48 hrs by SRB assay. The class given is functional, cell-based. Conditions: hct-116. A digest of the protocol:
as §3

In assay [12] the test system is Candida albicans. Briefly: Antifungal activity against Candida albicans IMRU 3669 after 24 hrs by two-fold serial dilution method. The class given is functional. The following applies: IMRU 3669, 24 h. A digest of the protocol: as §1
The test system of another assay is Human alphaherpesvirus 1. Briefly: Antiviral activity against HSV1 infected in African green monkey Vero cells by plaque formation assay. Type of assay: functional. On the set-up: concentration or dose not given beside the values.
A short description of assay [13]: Cytotoxicity against human HepG2 cells assessed as decrease in cell viability after 48 hrs by SRB assay. The class given is functional, cell-based. A digest of the protocol:
as §3

Assay [14] relates to Candida albicans. Briefly: Antifungal activity against Candida albicans IMRU 3669 at 5 mg after 24 hrs by agar well diffusion assay. The class given is functional. Conditions: IMRU 3669, 24 h, read-out: DIZ. A digest of the protocol: as §2
For assay [15], the system named is Bacillus pumilus. The experiment in a line: Antibacterial activity against Bacillus pumilus after 24 hrs by two-fold serial dilution method. The class given is functional. A digest of the protocol:
as §1

The next assay concerns Hepatovirus A. The experiment in a line: Antiviral activity against Hepatitis A virus infected in African green monkey Vero cells by plaque formation assay. Type of assay: functional. On the set-up: concentration or dose not given beside the values.

What is called MIC is the least concentration at which growth counts as inhibited. Consider `CSc1ccc(N2C(=N)C(=S)N(c3cc(Cl)cc(Cl)c3)C2=O)cc1`, for which the Activity was 0% with Coxsackievirus B4, 3.4% in the assay with Human alphaherpesvirus 1 and 0% with Hepatovirus A. Besides, the MIC in the assay on Pseudomonas aeruginosa [1] amounted to 0.78 µg/mL (≈ 1.97 µM); against Micrococcus luteus [6], 6.25 µg/mL (≈ 15.8 µM); with Micrococcus luteus [8] it was 6.25 µg/mL (≈ 15.8 µM); against Candida albicans [12], 6.25 µg/mL (≈ 15.8 µM); in the assay on Bacillus pumilus [15], 6.25 µg/mL (≈ 15.8 µM). Further, the zone of inhibition at 5000 µg/disc came out at 24 mm with Bacillus subtilis; 21 mm in the assay on Pseudomonas aeruginosa [2]; 18 mm in the assay on Micrococcus luteus [5]; 19 mm in the assay with Aspergillus niger; 26 mm with Micrococcus luteus [7]; 23 mm with Escherichia coli. Also, the zone of inhibition at 5000 µg/disc in the assay on Bacillus pumilus [9] and with Candida albicans [14] was 25 mm throughout. In addition, the IC50 came to 0.049 µg in [3], 0.018 in assay [10], 0.031 µg in [11] and 0.029 µg in assay [13]. This compound yielded an inhibition zone (IZ) in assay [4] of 20 mm.
For `Cc1ccc(F)cc1N1C(=N)C(=S)N(c2cc(Cl)cc(Cl)c2)C1=O`, the Activity with Coxsackievirus B4 is 31.1%; in the assay with Human alphaherpesvirus 1, 45.3%; in the assay on Hepatovirus A it was 20.6%. The MIC came to 3.12 µg/mL (≈ 8.16 µM) with Pseudomonas aeruginosa [1]; 6.25 µg/mL (≈ 16.4 µM) against Micrococcus luteus [6]; 3.12 µg/mL (≈ 8.16 µM) against Micrococcus luteus [8]; 6.25 µg/mL (≈ 16.4 µM) with Candida albicans [12]; 6.25 µg/mL (≈ 16.4 µM) in the assay with Bacillus pumilus [15]. Further, the zone of inhibition at 5000 µg/disc in the assay with Bacillus subtilis was 20 mm; in the assay with Pseudomonas aeruginosa [2], 22 mm; with Micrococcus luteus [5] it was 20 mm; with Aspergillus niger, 22 mm; with Micrococcus luteus [7], 24 mm; in the assay on Escherichia coli, 18 mm. The zone of inhibition at 5000 µg/disc in the assay with Bacillus pumilus [9] came to 21 mm; in the assay with Candida albicans [14], 18 mm. The IC50 in assay [3] is 0.064 µg; in [10], 0.011; in assay [11], 0.034 µg; in assay [13], 0.05 µg. In addition, the inhibition zone (IZ) in assay [4] came to 21 mm.
For the compound `COc1ccc(OC)c(N2C(=O)N(c3ccc(SC)cc3)C(=N)C2=S)c1`, the Activity in the assay on Coxsackievirus B4 came to 18.5%; in the assay on Human alphaherpesvirus 1 it was 85.7%; with Hepatovirus A, 0%. Also, the MIC in the assay on Pseudomonas aeruginosa [1] was 0.78 µg/mL (≈ 2.01 µM); with Micrococcus luteus [6], 6.25 µg/mL (≈ 16.1 µM); against Micrococcus luteus [8], 6.25 µg/mL (≈ 16.1 µM); in the assay on Candida albicans [12] it was 6.25 µg/mL (≈ 16.1 µM); with Bacillus pumilus [15], 6.25 µg/mL (≈ 16.1 µM). The zone of inhibition at 5000 µg/disc amounted to 29 mm with Bacillus subtilis; 25 mm in the assay with Pseudomonas aeruginosa [2]; 17 mm with Micrococcus luteus [5]; 20 mm in the assay with Aspergillus niger; 31 mm in the assay with Micrococcus luteus [7]; 29 mm in the assay on Escherichia coli. The zone of inhibition at 5000 µg/disc in the assay on Bacillus pumilus [9] was 20 mm; with Candida albicans [14], 27 mm. In addition, the IC50 in assay [3] worked out at 0.047 µg; in assay [10] it was 0.028; in [11], 0.05 µg; in assay [13] it was 0.029 µg. The compound further yielded an inhibition zone (IZ) in assay [4] of 22 mm.
Consider `COc1ccc(N2C(=N)C(=S)N(c3cc(OC)ccc3OC)C2=O)cc1`, for which the Activity amounted to 0% in the assay with Coxsackievirus B4, 42% with Human alphaherpesvirus 1 and 60.1% with Hepatovirus A. Also, the MIC in the assay with Pseudomonas aeruginosa [1] is 0.78 µg/mL (≈ 2.1 µM); against Micrococcus luteus [6] it was 6.25 µg/mL (≈ 16.8 µM); against Micrococcus luteus [8], 6.25 µg/mL (≈ 16.8 µM); in the assay with Candida albicans [12], 6.25 µg/mL (≈ 16.8 µM); in the assay with Bacillus pumilus [15] it was 3.12 µg/mL (≈ 8.4 µM). Moreover, the zone of inhibition at 5000 µg/disc came out at 28 mm in the assay on Bacillus subtilis; 26 mm with Pseudomonas aeruginosa [2]; 17 mm in the assay on Micrococcus luteus [5]; 19 mm in the assay with Aspergillus niger; 27 mm with Micrococcus luteus [7]; 28 mm with Escherichia coli. For the same compound, the zone of inhibition at 5000 µg/disc in the assay on Bacillus pumilus [9] is 23 mm; with Candida albicans [14], 29 mm. For the same compound, the IC50 in assay [3] is 0.051 µg; in assay [10], 0.031; in [11] it was 0.051 µg; in [13], 0.032 µg. The compound also registered an inhibition zone (IZ) in assay [4] of 20 mm.
`N=C1C(=S)N(c2cc(Cl)cc(Cl)c2)C(=O)N1c1c(Cl)cccc1Cl`: the figures for the Activity with Coxsackievirus B4, in the assay on Human alphaherpesvirus 1 and in the assay with Hepatovirus A were 0%, 33.6% and 70.2%, respectively. For the same compound, the zone of inhibition at 5000 µg/disc came out at 19 mm with Bacillus subtilis; 17 mm with Pseudomonas aeruginosa [2]; 16 mm in the assay on Micrococcus luteus [5]; 15 mm in the assay with Aspergillus niger; 27 mm with Micrococcus luteus [7]; 19 mm in the assay with Escherichia coli. The results for the zone of inhibition at 5000 µg/disc in the assay with Bacillus pumilus [9] and in the assay with Candida albicans [14] were 17 mm and 23 mm, respectively. The IC50 in [3] turned out to be 0.064 µg; in assay [10], 0.02; in assay [11] it was 0.039 µg; in [13], 0.039 µg. This compound also showed an inhibition zone (IZ) in assay [4] of 18 mm.
